# Experimental data reported in ChEMBL document CHEMBL5653631, “A Potent and Selective ULK1 Inhibitor Suppresses Autophagy and Sensitizes Cancer Cells to Nutrient Stress” (iScience, 2018).
# The source made the active and inactive calls. The rule behind the calls is not given here.
# What was measured:
# U2OS [1] = experiment: Inhibition of autophagy in human U2OS cells assessed as BafA1-induced LC3B-II accumulation by measuring fold change at 100 nM […] by immunoblotting analysis; type: functional; conditions: time 4 hrs
# U2OS [2] = experiment: Inhibition of autophagy in human U2OS cells assessed as ATG12-positive puncta formation at 100 nM incubated for 2.5 hrs by Fluorescent microscopy based analysis; type: functional, cell-based
# Summary of the method: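 U2OS cells treated 2.5 hr with vehicle or 100 nM AZD8055, with or without 5 μM inhibitor; fixed and immunostained for endogenous ATG12; ATG12-positive puncta (phagophores) assessed by fluorescence microscopy.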
# U2OS [3] = experiment: Inhibition of autophagy in human U2OS cells expressing […] at 100 nM incubated for 2.5 hrs by Fluorescent microscopy based analysis; type: functional, cell-based
# Summary of the method: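 U2OS cells stably expressing EGFP-DFCP1 treated 2.5 hr with vehicle or 100 nM AZD8055, with or without 5 μM inhibitor; imaged live by fluorescence microscopy; DFCP1-positive objects per cell counted in 20–25 cells per condition; mean ± SEM, two-tailed unpaired t test.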
# U2OS [4] = experiment: Inhibition of autophagy in human U2OS cells expressing […] assessed as DFCP1-positive puncta formation by measuring fold change at 100 nM incubated for 2.5 hrs by Fluorescent microscopy based analysis; type: functional
# Summary of the method: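 U2OS cells stably expressing EGFP-DFCP1 (omegasome marker) were treated 2.5 hr with vehicle or 100 nM AZD8055 (mTOR inhibitor used to induce autophagy), with or without 5 μM inhibitor, and imaged live by fluorescence microscopy. DFCP1-positive objects per cell were counted in 20–25 cells per condition and reported as mean ± SEM, with two-tailed unpaired t test.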
compound,measurement,setting,value
COc1ccc(-c2ccc3c(N4CCOC[C@@H]4C)nc(N4CCOC[C@@H]4C)nc3n2)cc1CO [AZD-8055],fold change (FC),U2OS [1],2
same,inhibition,U2OS [2],Active
same,inhibition,U2OS [3],Active
same,fold change (FC),U2OS [4],3
